According to ChEMBL document CHEMBL2034842, “Synthesis, anti-Candida activity, and cytotoxicity of new (4-(4-iodophenyl)thiazol-2-yl)hydrazine derivatives” (Eur J Med Chem, 2012):
In brackets after ≈: the same amount, converted by molar mass.

Assays:
[1] = Cytotoxicity against human Hep2 cells assessed as cell survival fraction at 0.05 ug/mL after 24 hrs by trypan blue exclusion method; assay type: cell-based; conditions: HEp-2 cells, read-out: Survival
In short: (§1)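 Hep2 cells grown in DMEM + 10% FBS + 1% pen/strep at 37 °C, 5% CO2, used at 60–70% confluency. Exponential-phase cells (1 × 10^5/mL) incubated 24 h with six concentrations (100–0.05), final DMSO ≤0.5%. Controls were cells alone or cells + DMSO, with 1 mM sodium nitroprusside as positive control. Cells scraped off, mixed 1:1 with 0.4% trypan blue and counted on a hemocytometer by two operators. Blue cells were scored dead; results given as % viable cells.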

Pichia kudriavzevii = test: Antifungal activity against 3 strains of Candida krusei after 24 hrs by […]; assay type: functional
Staphylococcus warneri = test: Antibacterial activity against Staphylococcus warneri after 18 to 22 hrs by […]; assay type: functional
[2] = Antiproliferative activity against human Hep2 cells assessed as cell survival fraction at 5 ug/mL after 24 hrs by MTT assay; assay type: cell-based; conditions: HEp-2 cells, read-out: Survival
In short: (§2)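 Hep2 (human laryngeal carcinoma) cells maintained in DMEM + 10% FBS + 1% pen/strep, 37 °C, 5% CO2. Seeded in triplicate at 1 × 10^5/well in serum-free medium and exposed 24 h at 37 °C to six compound concentrations (100–0.05). DMSO stock diluted in medium, final DMSO ≤0.5%. MTT reagent added for 2 h at 37 °C, then detergent for 2 h at RT in the dark. Read as OD550 minus OD650.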

[Candida] sake = Antifungal activity against 2 strains of Candida sake after 24 hrs by […]; assay type: functional; conditions: Fermentozyma sake
[3] = Cytotoxicity against human Hep2 cells assessed as cell survival fraction at 50 ug/mL after 24 hrs by trypan blue exclusion method; assay type: cell-based; conditions: HEp-2 cells, read-out: Survival; in short: as §1
Klebsiella aerogenes = test: Antibacterial activity against Enterobacter aerogenes after 18 to 22 hrs by […]; assay type: functional
HEp-2 [4] = test: Antiproliferative activity against human Hep2 cells assessed as cell survival fraction after 24 hrs by MTT assay; assay type: cell-based; conditions: HEp-2, 24 h
In short: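 Hep2 laryngeal carcinoma cells seeded in triplicate at 1 × 10^5/well in serum-free DMEM. Exposed 24 h at 37 °C, 5% CO2, to six concentrations ([…]); DMSO ≤0.5%. MTT reagent added for 2 h at 37 °C, then detergent for 2 h at room temperature in the dark. OD550 minus OD650 read. EC50 from ≥3 independent experiments.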

HEp-2 [5] = test: Cytotoxicity against human Hep2 cells assessed as cell survival fraction after 24 hrs by trypan blue exclusion method; assay type: cell-based; conditions: HEp-2, 24 h
In short: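 Hep2 cells in DMEM with 10% FBS and 1% penicillin-streptomycin, at 37 °C, 5% CO2, grown to 60–70% confluency. Seeded at 1 × 10^5/mL and exposed 24 h to six concentrations ([…]); DMSO ≤0.5%. Controls were cells alone, cells with DMSO, and 1 mM nitroprusside. Scraped cells mixed 1:1 with 0.4% trypan blue; blue cells counted as dead by hemocytometer, two operators. EC50 from ≥3 independent experiments.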

Staphylococcus aureus = test: Antibacterial activity against Staphylococcus aureus after 18 to 22 hrs by […]; assay type: functional
[6] = Antiproliferative activity against human Hep2 cells assessed as cell survival fraction at 10 ug/mL after 24 hrs by MTT assay; assay type: cell-based; conditions: HEp-2 cells, read-out: Survival; in short: as §2
Proteus vulgaris = test: Antibacterial activity against Proteus vulgaris after 18 to 22 hrs by […]; assay type: functional
[7] = Cytotoxicity against human Hep2 cells assessed as cell survival fraction at 10 ug/mL after 24 hrs by trypan blue exclusion method; assay type: cell-based; conditions: HEp-2 cells, read-out: Survival; in short: as §1
[8] = Antiproliferative activity against human Hep2 cells assessed as cell survival fraction at 50 ug/mL after 24 hrs by MTT assay; assay type: cell-based; conditions: HEp-2 cells, read-out: Survival; in short: as §2
Candida parapsilosis = test: Antifungal activity against 4 strains of Candida parapsilosis after 24 hrs by […]; assay type: functional; conditions: Lodderomyces parapsilosis
[9] = Antiproliferative activity against human Hep2 cells assessed as cell survival fraction at 0.5 ug/mL after 24 hrs by MTT assay; assay type: cell-based; conditions: HEp-2 cells, read-out: Survival; in short: as §2
Klebsiella pneumoniae = test: Antibacterial activity against Klebsiella pneumoniae after 18 to 22 hrs by […]; assay type: functional
[10] = Antiproliferative activity against human Hep2 cells assessed as cell survival fraction at 0.05 ug/mL after 24 hrs by MTT assay; assay type: cell-based; conditions: HEp-2 cells, read-out: Survival; in short: as §2
[11] = Cytotoxicity against human Hep2 cells assessed as cell survival fraction at 100 ug/mL after 24 hrs by trypan blue exclusion method; assay type: cell-based; conditions: HEp-2 cells, read-out: Survival; in short: as §1
Streptococcus pyogenes = test: Antibacterial activity against Streptococcus pyogenes after 18 to 22 hrs by […]; assay type: functional
Escherichia coli = test: Antibacterial activity against Escherichia coli after 18 to 22 hrs by […]; assay type: functional
Enterococcus faecalis = test: Antibacterial activity against Enterococcus faecalis after 18 to 22 hrs by […]; assay type: functional
[12] = Antiproliferative activity against human Hep2 cells assessed as cell survival fraction at 100 ug/mL after 24 hrs by MTT assay; assay type: cell-based; conditions: HEp-2 cells, read-out: Survival; in short: as §2
Candida albicans = test: Antifungal activity against 10 strains of Candida albicans after 24 hrs by […]; assay type: functional
Nakaseomyces glabratus = test: Antifungal activity against 4 strains of Candida glabrata after 24 hrs by […]; assay type: functional
Candida tropicalis = test: Antifungal activity against 4 strains of Candida tropicalis after 24 hrs by […]; assay type: functional
[13] = Cytotoxicity against human Hep2 cells assessed as cell survival fraction at 5 ug/mL after 24 hrs by trypan blue exclusion method; assay type: cell-based; conditions: HEp-2 cells, read-out: Survival; in short: as §1
[14] = Cytotoxicity against human Hep2 cells assessed as cell survival fraction at 0.5 ug/mL after 24 hrs by trypan blue exclusion method; assay type: cell-based; conditions: HEp-2 cells, read-out: Survival; in short: as §1

Work on `CC1CC/C(=N\Nc2nc(-c3ccc(I)cc3)cs2)C1` (centres undefined) yielded a viability at 24 h, 0.05 ug/mL [1] of 95%, an MIC (Pichia kudriavzevii) of 2 µg/mL (≈ 5.03 µM) and an MIC (Staphylococcus warneri) of 32 µg/mL (≈ 80.5 µM). It also gave a viability at 24 h, 5 ug/mL [2] of 92%, an MIC ([Candida] sake) of 4 µg/mL (≈ 10.1 µM) and a viability at 24 h, 50 ug/mL [3] of 69%. It also gave an MIC (Klebsiella aerogenes) of 32 µg/mL (≈ 80.5 µM), an EC50 (HEp-2 [4]) of 50 µg/mL (≈ 126 µM) and an EC50 (HEp-2 [5]) of 51 µg/mL (≈ 128 µM). For the same compound, the MIC (Staphylococcus aureus) was 32 µg/mL (≈ 80.5 µM), the viability at 24 h, 10 ug/mL [6] was 90% and the MIC (Proteus vulgaris) was 32 µg/mL (≈ 80.5 µM). For the same compound, the viability at 24 h, 10 ug/mL [7] was 88%, the viability at 24 h, 50 ug/mL [8] was 28% and the MIC (Candida parapsilosis) was 2 µg/mL (≈ 5.03 µM). For the same compound, the viability at 24 h, 0.5 ug/mL [9] was 100%, the MIC (Klebsiella pneumoniae) was over 128 µg/mL and the viability at 24 h, 0.05 ug/mL [10] was 100%. The viability at 24 h, 100 ug/mL [11] was 0%, the MIC (Streptococcus pyogenes) was 32 µg/mL (≈ 80.5 µM) and the MIC (Escherichia coli) was 32 µg/mL (≈ 80.5 µM). The MIC (Enterococcus faecalis) was 32 µg/mL (≈ 80.5 µM), the viability at 24 h, 100 ug/mL [12] was 10% and the MIC (Candida albicans) was 0.25 µg/mL (≈ 0.629 µM). For the same compound, the MIC (Nakaseomyces glabratus) was 2 µg/mL (≈ 5.03 µM), the MIC (Candida tropicalis) was 0.5 µg/mL (≈ 1.26 µM) and the viability at 24 h, 5 ug/mL [13] was 83%. For the same compound, the viability at 24 h, 0.5 ug/mL [14] was 92%.
Work on `C/C(=N\Nc1nc(-c2ccc(I)cc2)cs1)c1ccncc1` yielded a viability at 24 h, 0.05 ug/mL [1] of 90%, an MIC (Pichia kudriavzevii) of 2 µg/mL (≈ 4.76 µM) and an MIC (Staphylococcus warneri) of 8 µg/mL (≈ 19 µM). For the same compound, the viability at 24 h, 5 ug/mL [2] was 58%, the MIC ([Candida] sake) was 4 µg/mL (≈ 9.52 µM) and the viability at 24 h, 50 ug/mL [3] was 37%. It also gave an MIC (Klebsiella aerogenes) of over 128 µg/mL, an EC50 (HEp-2 [4]) of 25 µg/mL (≈ 59.5 µM) and an EC50 (HEp-2 [5]) of 30 µg/mL (≈ 71.4 µM). It also gave an MIC (Staphylococcus aureus) of 8 µg/mL (≈ 19 µM), a viability at 24 h, 10 ug/mL [6] of 35% and an MIC (Proteus vulgaris) of 16 µg/mL (≈ 38.1 µM). The viability at 24 h, 10 ug/mL [7] was 30%, the viability at 24 h, 50 ug/mL [8] was 10% and the MIC (Candida parapsilosis) was 2 µg/mL (≈ 4.76 µM). The viability at 24 h, 0.5 ug/mL [9] was 95%, the MIC (Klebsiella pneumoniae) was over 128 µg/mL and the viability at 24 h, 0.05 ug/mL [10] was 95%. For the same compound, the viability at 24 h, 100 ug/mL [11] was 0%, the MIC (Streptococcus pyogenes) was 4 µg/mL (≈ 9.52 µM) and the MIC (Escherichia coli) was 16 µg/mL (≈ 38.1 µM). It also gave an MIC (Enterococcus faecalis) of 4 µg/mL (≈ 9.52 µM), a viability at 24 h, 100 ug/mL [12] of 0% and an MIC (Candida albicans) of 0.25 µg/mL (≈ 0.595 µM). It also gave an MIC (Nakaseomyces glabratus) of 2 µg/mL (≈ 4.76 µM), an MIC (Candida tropicalis) of 0.5 µg/mL (≈ 1.19 µM) and a viability at 24 h, 5 ug/mL [13] of 66%. It also gave a viability at 24 h, 0.5 ug/mL [14] of 85%.
In the case of `Ic1ccc(-c2csc(N/N=C/c3cccc4ccccc34)n2)cc1`, the viability at 24 h, 0.05 ug/mL [1] is reported as 90%, the MIC (Pichia kudriavzevii) is reported as 64 µg/mL (≈ 141 µM) and the MIC (Staphylococcus warneri) is reported as over 128 µg/mL. It also gave a viability at 24 h, 5 ug/mL [2] of 78%, an MIC ([Candida] sake) of 64 µg/mL (≈ 141 µM) and a viability at 24 h, 50 ug/mL [3] of 39%. It also gave an MIC (Klebsiella aerogenes) of 16 µg/mL (≈ 35.1 µM), an EC50 (HEp-2 [4]) of 35 µg/mL (≈ 76.9 µM) and an EC50 (HEp-2 [5]) of 40 µg/mL (≈ 87.8 µM). The MIC (Staphylococcus aureus) was over 128 µg/mL, the viability at 24 h, 10 ug/mL [6] was 80% and the MIC (Proteus vulgaris) was 16 µg/mL (≈ 35.1 µM). The viability at 24 h, 10 ug/mL [7] was 73%, the viability at 24 h, 50 ug/mL [8] was 5% and the MIC (Candida parapsilosis) was 2 µg/mL (≈ 4.39 µM). It also gave a viability at 24 h, 0.5 ug/mL [9] of 80%, an MIC (Klebsiella pneumoniae) of 16 µg/mL (≈ 35.1 µM) and a viability at 24 h, 0.05 ug/mL [10] of 95%. It also gave a viability at 24 h, 100 ug/mL [11] of 0%, an MIC (Streptococcus pyogenes) of 32 µg/mL (≈ 70.3 µM) and an MIC (Escherichia coli) of 16 µg/mL (≈ 35.1 µM). For the same compound, the MIC (Enterococcus faecalis) was 32 µg/mL (≈ 70.3 µM), the viability at 24 h, 100 ug/mL [12] was 2% and the MIC (Candida albicans) was 0.25 µg/mL (≈ 0.549 µM). It also gave an MIC (Nakaseomyces glabratus) of 2 µg/mL (≈ 4.39 µM), an MIC (Candida tropicalis) of 0.5 µg/mL (≈ 1.1 µM) and a viability at 24 h, 5 ug/mL [13] of 80%. For the same compound, the viability at 24 h, 0.5 ug/mL [14] was 80%.
